Measurements published in ChEMBL document CHEMBL5303300, “EUbOPEN Chemogenomics Library - Multiplex” (2023).
“And” between values parts separate entries of the source, which are not always exact repeats. Equal values may be shown once.

Key:
U2OS = experiment: Multiplex assay against U2OS; type: toxicity, cell-based; conditions: human, number of replicates 2
Procedure, shortened: (§1)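 Tubulin, mitochondrial-mass and membrane-permeability phenotypes are per cents of healthy-nucleus cells. Cells were gated by CellPathfinder machine learning into Hoechst high-intensity objects or normal cells, normal cells into healthy, pyknosed or fragmented nuclei, and pyknosed cells into mitotic or apoptotic. Before that, live cells stained at seeding with Hoechst33342, BioTracker Green Microtubule Cytoskeleton Dye, MitoTracker Red and Annexin V Alexa Fluor 680 were imaged on a CQ1 microscope at 37°C and 5% CO2 after compound addition.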

HEK-293T = experiment: Multiplex assay against HEK293T; type: toxicity, cell-based; conditions: human, number of replicates 2; procedure, shortened: as §1
[1] = 24 h, 10 µM, compound concentration 10 uM
[2] = 48 h, 1 µM, compound concentration 1 uM
[3] = 48 h, 10 µM, compound concentration 10 uM
[4] = 12 h, 1 µM, compound concentration 1 uM
[5] = 12 h, 10 µM, compound concentration 10 uM
[6] = 24 h, 1 µM, compound concentration 1 uM

C=CC(=O)Nc1cccc(C)c1Nc1ncc2cc(-c3c(Cl)c(OC)cc(OC)c3Cl)ccc2n1
Population Healthy Nuclei (%) (U2OS; [1]): 40% and 54%
Population Hoechst High Intensity Objects (%) (U2OS; [1]): 0%
Population Membrane Permeable-Phenotype (%) (U2OS; [1]): 0% and 1%
Population Mitochondria Different-Phenotype (%) (U2OS; [1]): 0% and 8%
Population Mitotic Cells (%) (U2OS; [1]): 13% and 9%
Population Normal (%) (U2OS; [1]): 100%
Population Pyknosed Nuclei (%) (U2OS; [1]): 42% and 38%
Population Tubulin-Different-Phenotype (%) (U2OS; [1]): 92% and 65%
Population Apoptotic (%) (U2OS; [2]): 70% and 59%
Population Fragmented Nuclei (%) (U2OS; [2]): 10% and 1%
Population Healthy Nuclei (%) (U2OS; [2]): 72% and 88%
Population Hoechst High Intensity Objects (%) (U2OS; [2]): 1% and 0%
Population Membrane Permeable-Phenotype (%) (U2OS; [2]): 4% and 1%
Population Mitochondria Different-Phenotype (%) (U2OS; [2]): 1% and 0%
Population Mitotic Cells (%) (U2OS; [2]): 29% and 40%
Population Normal (%) (U2OS; [2]): 98% and 99%
Population Pyknosed Nuclei (%) (U2OS; [2]): 17% and 9%
Population Tubulin-Different-Phenotype (%) (U2OS; [2]): 90% and 85%
Population Apoptotic (%) (U2OS; [3]): 77% and 93%
Population Fragmented Nuclei (%) (U2OS; [3]): 6% and 9%
Population Healthy Nuclei (%) (U2OS; [3]): 31% and 40%
Population Hoechst High Intensity Objects (%) (U2OS; [3]): 0% and 1%
Population Membrane Permeable-Phenotype (%) (U2OS; [3]): 11% and 10%
Population Mitochondria Different-Phenotype (%) (U2OS; [3]): 11% and 10%
Population Normal (%) (U2OS; [3]): 100% and 98%
Population Pyknosed Nuclei (%) (U2OS; [3]): 62% and 50%
Population Tubulin-Different-Phenotype (%) (U2OS; [3]): 100% and 91%
Population Apoptotic (%) (HEK-293T; [4]): 39% and 35%
Population Fragmented Nuclei (%) (HEK-293T; [4]): 3%
Population Healthy Nuclei (%) (HEK-293T; [4]): 87%
Population Hoechst High Intensity Objects (%) (HEK-293T; [4]): 7% and 5%
Population Membrane Permeable-Phenotype (%) (HEK-293T; [4]): 2% and 1%
Population Mitochondria Different-Phenotype (%) (HEK-293T; [4]): 16% and 12%
Population Mitotic Cells (%) (HEK-293T; [4]): 60% and 64%
Population Normal (%) (HEK-293T; [4]): 92% and 94%
Population Pyknosed Nuclei (%) (HEK-293T; [4]): 8% and 9%
Population Tubulin-Different-Phenotype (%) (HEK-293T; [4]): 40% and 41%
Total Cell Count (HEK-293T; [4]): 760 and 929
Population Apoptotic (%) (HEK-293T; [5]): 71% and 67%
Population Fragmented Nuclei (%) (HEK-293T; [5]): 4%
Population Healthy Nuclei (%) (HEK-293T; [5]): 71% and 77%
Population Hoechst High Intensity Objects (%) (HEK-293T; [5]): 20% and 14%
Population Membrane Permeable-Phenotype (%) (HEK-293T; [5]): 2% and 3%
Population Mitochondria Different-Phenotype (%) (HEK-293T; [5]): 42% and 39%
Population Mitotic Cells (%) (HEK-293T; [5]): 28% and 32%
Population Normal (%) (HEK-293T; [5]): 79% and 85%
Population Pyknosed Nuclei (%) (HEK-293T; [5]): 24% and 18%
Population Tubulin-Different-Phenotype (%) (HEK-293T; [5]): 55% and 47%
Total Cell Count (HEK-293T; [5]): 374 and 381
Population Apoptotic (%) (HEK-293T; [6]): 35% and 39%
Population Fragmented Nuclei (%) (HEK-293T; [6]): 6% and 4%
Population Healthy Nuclei (%) (HEK-293T; [6]): 85% and 88%
Population Hoechst High Intensity Objects (%) (HEK-293T; [6]): 5% and 7%
Population Membrane Permeable-Phenotype (%) (HEK-293T; [6]): 1% and 0%
Population Mitochondria Different-Phenotype (%) (HEK-293T; [6]): 4% and 6%
Population Mitotic Cells (%) (HEK-293T; [6]): 64% and 60%
Population Normal (%) (HEK-293T; [6]): 94% and 92%
Population Pyknosed Nuclei (%) (HEK-293T; [6]): 7%
Population Tubulin-Different-Phenotype (%) (HEK-293T; [6]): 26% and 25%
Total Cell Count (HEK-293T; [6]): 1252 and 1297
Population Apoptotic (%) (HEK-293T; [1]): 70% and 60%
Population Fragmented Nuclei (%) (HEK-293T; [1]): 5% and 3%
Population Healthy Nuclei (%) (HEK-293T; [1]): 71% and 77%
Population Hoechst High Intensity Objects (%) (HEK-293T; [1]): 17% and 11%
Population Membrane Permeable-Phenotype (%) (HEK-293T; [1]): 2% and 0%
Population Mitochondria Different-Phenotype (%) (HEK-293T; [1]): 32% and 24%
Population Mitotic Cells (%) (HEK-293T; [1]): 29% and 40%
Population Normal (%) (HEK-293T; [1]): 83% and 88%
Population Pyknosed Nuclei (%) (HEK-293T; [1]): 23% and 18%
Population Tubulin-Different-Phenotype (%) (HEK-293T; [1]): 32% and 29%
Total Cell Count (HEK-293T; [1]): 453 and 428
Population Apoptotic (%) (HEK-293T; [2]): 12%
Population Fragmented Nuclei (%) (HEK-293T; [2]): 12% and 9%
Population Healthy Nuclei (%) (HEK-293T; [2]): 84% and 87%
Population Hoechst High Intensity Objects (%) (HEK-293T; [2]): 8% and 11%
Population Membrane Permeable-Phenotype (%) (HEK-293T; [2]): 5% and 2%
Population Mitochondria Different-Phenotype (%) (HEK-293T; [2]): 0% and 1%
Population Mitotic Cells (%) (HEK-293T; [2]): 87%
Population Normal (%) (HEK-293T; [2]): 91% and 88%
Population Pyknosed Nuclei (%) (HEK-293T; [2]): 2% and 3%
Population Tubulin-Different-Phenotype (%) (HEK-293T; [2]): 10% and 15%
Total Cell Count (HEK-293T; [2]): 3082 and 2641
Population Apoptotic (%) (HEK-293T; [3]): 50% and 52%
Population Fragmented Nuclei (%) (HEK-293T; [3]): 5% and 3%
Population Healthy Nuclei (%) (HEK-293T; [3]): 84% and 85%
Population Hoechst High Intensity Objects (%) (HEK-293T; [3]): 11% and 8%
Population Membrane Permeable-Phenotype (%) (HEK-293T; [3]): 1%
Population Mitochondria Different-Phenotype (%) (HEK-293T; [3]): 8% and 9%
Population Mitotic Cells (%) (HEK-293T; [3]): 50% and 47%
Population Normal (%) (HEK-293T; [3]): 88% and 91%
Population Pyknosed Nuclei (%) (HEK-293T; [3]): 9% and 11%
Population Tubulin-Different-Phenotype (%) (HEK-293T; [3]): 12%
Total Cell Count (HEK-293T; [3]): 751 and 603
